According to ChEMBL document CHEMBL2434855, “Aggrecanase-2 inhibitors based on the acylthiosemicarbazide zinc-binding group” (Eur J Med Chem, 2013):

Assays:
[1] = target: T1, A disintegrin and metalloproteinase with thrombospondin motifs 5 (Homo sapiens, UniProt Q9UNA0); assay: Inhibition of human recombinant ADAMTS-5 using QTVTWPDMELPLPRNITEGEARGSVIL-TVKPIFEVSPSPL(biotinyl)K as substrate incubated 10 mins prior to substrate addition measured after 3 hrs by spectrophotometry
T1 sequence (Q9UNA0 whole entry): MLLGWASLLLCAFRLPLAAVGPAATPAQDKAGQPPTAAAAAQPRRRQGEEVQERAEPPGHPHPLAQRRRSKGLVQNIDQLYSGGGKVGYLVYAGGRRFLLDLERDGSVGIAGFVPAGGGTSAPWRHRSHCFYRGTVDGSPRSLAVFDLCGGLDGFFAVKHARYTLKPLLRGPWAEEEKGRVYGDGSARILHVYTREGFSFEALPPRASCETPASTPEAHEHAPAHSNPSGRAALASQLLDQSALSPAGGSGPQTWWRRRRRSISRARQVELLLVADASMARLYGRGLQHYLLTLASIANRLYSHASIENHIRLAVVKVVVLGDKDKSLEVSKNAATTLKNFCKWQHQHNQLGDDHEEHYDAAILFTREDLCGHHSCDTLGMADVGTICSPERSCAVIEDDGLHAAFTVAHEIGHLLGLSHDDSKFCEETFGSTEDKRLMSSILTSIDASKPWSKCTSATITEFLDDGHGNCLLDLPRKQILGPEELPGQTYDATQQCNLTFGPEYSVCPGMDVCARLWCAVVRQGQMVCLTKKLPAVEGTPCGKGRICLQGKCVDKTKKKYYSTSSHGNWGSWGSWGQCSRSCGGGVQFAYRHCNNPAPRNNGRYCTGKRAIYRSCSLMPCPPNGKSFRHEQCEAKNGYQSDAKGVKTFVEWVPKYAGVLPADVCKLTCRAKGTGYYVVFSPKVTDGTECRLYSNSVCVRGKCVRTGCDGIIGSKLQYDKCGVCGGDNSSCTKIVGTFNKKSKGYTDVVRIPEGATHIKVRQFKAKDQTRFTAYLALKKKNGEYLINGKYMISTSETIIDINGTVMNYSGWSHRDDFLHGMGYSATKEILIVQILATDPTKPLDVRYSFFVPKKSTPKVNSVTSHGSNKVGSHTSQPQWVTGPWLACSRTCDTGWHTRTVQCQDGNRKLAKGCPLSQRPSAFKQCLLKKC

[2] = target: T2, A disintegrin and metalloproteinase with thrombospondin motifs 4 (Homo sapiens, UniProt O75173); assay: Inhibition of human recombinant ADAMTS-4 using QTVTWPDMELPLPRNITEGEARGSVIL-TVKPIFEVSPSPL(biotinyl)K as substrate incubated for 10 mins prior to substrate addition measured after 3 hrs by spectrophotometry
T2 sequence (O75173 whole entry): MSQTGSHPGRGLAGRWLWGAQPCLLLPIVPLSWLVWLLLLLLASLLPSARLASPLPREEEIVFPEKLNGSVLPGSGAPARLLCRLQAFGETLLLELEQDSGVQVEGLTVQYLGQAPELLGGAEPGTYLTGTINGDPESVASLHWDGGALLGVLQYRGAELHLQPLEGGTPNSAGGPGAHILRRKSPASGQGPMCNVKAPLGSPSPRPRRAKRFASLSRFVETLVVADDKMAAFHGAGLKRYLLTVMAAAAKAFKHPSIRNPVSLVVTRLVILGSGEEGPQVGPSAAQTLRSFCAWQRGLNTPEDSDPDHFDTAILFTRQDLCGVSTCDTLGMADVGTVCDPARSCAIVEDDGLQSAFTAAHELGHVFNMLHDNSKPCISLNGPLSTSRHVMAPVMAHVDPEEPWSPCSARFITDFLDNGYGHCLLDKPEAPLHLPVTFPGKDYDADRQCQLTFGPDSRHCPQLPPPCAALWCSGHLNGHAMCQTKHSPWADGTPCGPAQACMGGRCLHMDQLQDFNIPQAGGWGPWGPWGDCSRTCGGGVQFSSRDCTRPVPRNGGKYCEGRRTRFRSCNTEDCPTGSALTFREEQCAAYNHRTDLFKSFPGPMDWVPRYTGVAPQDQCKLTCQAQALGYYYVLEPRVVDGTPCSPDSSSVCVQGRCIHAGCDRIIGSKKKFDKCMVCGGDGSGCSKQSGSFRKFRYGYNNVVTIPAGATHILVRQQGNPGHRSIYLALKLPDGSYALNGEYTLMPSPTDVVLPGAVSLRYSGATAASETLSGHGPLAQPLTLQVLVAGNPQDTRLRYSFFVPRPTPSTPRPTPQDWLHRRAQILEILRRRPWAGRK
Summary of the method: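 It was then added to streptavidin wells coated with the biotinylated 41-mer aggrecan peptide and reacted for 3 h at 37 °C. Cleavage product was detected by BC-3 anti-ARGxx ELISA with HRP and TMB, read at 450 nm.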

[3] = target: T3, A disintegrin and metalloproteinase with thrombospondin motifs 5 (Homo sapiens) (UniProt Q9UNA0); assay: Inhibition of human recombinant ADAMTS-5 using QTVTWPDMELPLPRNITEGEARGSVIL-TVKPIFEVSPSPL(biotinyl)K as substrate at 100 uM incubated 10 mins prior to substrate addition measured after 3 hrs by spectrophotometry
T3 sequence (whole entry): T1 sequence (Q9UNA0 whole entry)

[4] = target: T3, A disintegrin and metalloproteinase with thrombospondin motifs 5 (Homo sapiens); assay: Inhibition of human recombinant ADAMTS-5 using bovine articular aggrecan as substrate incubated 20 mins prior to substrate addition measured after 48 hrs by spectrophotometry
Summary of the method: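 ADAMTS-5 (3.4 µL of 600 nM stock) was pre-incubated 20 min at 37 °C with compound or 4% DMSO vehicle in Tris/NaCl/CaCl₂/Brij35, pH 7.5. Bovine articular aggrecan (50 µg/mL final) was added for 48 h at 37 °C, then stopped with EDTA. Samples were bound to PVDF and digested with chondroitinase ABC and keratanase. The ARGSVIL neoepitope was detected by BC-3 ELISA with TMB, read at 450 nm.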

[5] = Solubility of the compound at 100 uM; type: physicochemical

| Compound | IC50 [1] [nM] | other results |
| --- | --- | --- |
| O=C(NNC(=S)NCc1ccc(-c2ccccc2)cc1)c1ccc(Cl)cc1 | 700 | IC50 [2]: 1600 nM |
| O=C(COc1ccc(Cl)cc1)NNC(=S)N1CCC(Cc2ccccc2)CC1 | 1600 |  |
| O=C(COc1ccc(Cl)cc1)NNC(=S)NCCCCc1ccccc1 | 1000 |  |
| O=C(COc1ccc(C(F)(F)F)cc1)NNC(=S)NCc1ccc(-c2ccccc2)cc1 | 1700 |  |
| O=C(COc1ccc(Cl)cc1)NNC(=S)NCc1cccc(-c2ccccc2)c1 | 2300 |  |
| O=C(COc1ccc(Cl)cc1)NNC(=S)NCc1cccnc1 | 100000 | inhibition [3]: 50% |
| O=C(Cc1ccc(-c2ccccc2)cc1)NNC(=S)NCCc1ccc(Cl)cc1 | 5200 |  |
| O=C(COc1ccccc1)NNC(=S)NCc1ccc(-c2ccccc2)cc1 | 10000 |  |
| O=C(COc1ccc(C(F)(F)F)cc1)NNC(=S)NCCCCC1CCCCC1 | 540 | IC50 [2]: 610 nM |
| O=C(COc1ccc(Cl)cc1)NNC(=S)NCc1ccccc1-c1ccccc1 | 490 | IC50 [2]: 2900 nM |
| CC(C)(Oc1ccc(Cl)cc1)C(=O)NNC(=S)NCc1ccc(-c2ccccc2)cc1 | 6900 |  |
| O=C(NNC(=S)NCCCCC1CCCCC1)c1ccc(Cl)cc1 | 670 | inhibition [4]: Dose-dependent effect; IC50 [2]: 1400 nM |
| O=C(Cc1nc(-c2cnccn2)no1)NNC(=S)NCCCCC1CCCCC1 | 3100 |  |
| O=C(COc1cccc2ccccc12)NNC(=S)NCc1ccc(-c2ccccc2)cc1 | 4100 |  |
| O=C(COc1cccc2ccccc12)NNC(=S)NCCCCC1CCCCC1 | 880 | IC50 [2]: 1000 nM |
| O=C(COc1ccc([N+](=O)[O-])cc1)NNC(=S)NCc1ccc(-c2ccccc2)cc1 | 4000 |  |
| CN(CCCCc1ccccc1)C(=S)NNC(=O)COc1ccc(Cl)cc1 | 1100 | IC50 [2]: 1500 nM |
| O=C(COc1ccc(Cl)cc1Cl)NNC(=S)NCc1ccc(-c2ccccc2)cc1 | 1200 |  |
| O=C(COc1cccc(Cl)c1)NNC(=S)NCc1ccc(-c2ccccc2)cc1 | 2100 |  |
| CN(NC(=S)NCCCCC1CCCCC1)C(=O)COc1ccc(Cl)cc1 | > 100000 | inhibition [3]: < 30% |
| O=C(COc1ccc(Cl)cc1)NNC(=S)NCCCn1ccnc1 | 1600 |  |
| O=C(COc1ccc(Cl)cc1)Nn1ccn(Cc2ccc(-c3ccccc3)cc2)c1=S | > 100000 | inhibition [3]: < 30% |
| O=C(COc1ccc([N+](=O)[O-])cc1)NNC(=S)NCCCCC1CCCCC1 | 810 | IC50 [2]: 790 nM |

| Compound | IC50 [1] [nM] | other results |
| --- | --- | --- |
| O=C(Cc1ccc(-c2ccccc2)cc1)NNC(=S)NCCCCC1CCCCC1 | 300 | IC50 [2]: 730 nM |
| COc1ccc(OCC(=O)NNC(=S)NCc2ccc(-c3ccccc3)cc2)cc1 | 1700 |  |
| O=C(COc1ccc(Cl)cc1)NNC(=S)NCc1ccccc1 | 12600 |  |
| CN(NC(=S)NCc1ccc(-c2ccccc2)cc1)C(=O)COc1ccc(Cl)cc1 | > 100000 | inhibition [3]: < 30% |
| COc1ccc(OCC(=O)NNC(=S)NCCCCC2CCCCC2)cc1 | > 100000 | inhibition [3]: 50% |
| O=C(COc1ccc(OCc2ccccc2)cc1)NNC(=S)NCc1ccc(-c2ccccc2)cc1 | 1000 |  |
| O=C(COc1ccc(Cl)cc1)NNC(=S)NCCc1ccccc1 | 2800 |  |
| CC(=O)NNC(=S)NCCCCC1CCCCC1 | > 100000 | inhibition [3]: < 20% |
| O=C(COc1ccc(Cl)c(Cl)c1)NNC(=S)NCc1ccc(-c2ccccc2)cc1 | 1200 |  |
| O=C(COc1ccc(-c2ccccc2)cc1)NNC(=S)NCc1ccc(-c2ccccc2)cc1 | 60000 | solubility [5]: Insoluble |
| O=C(COc1ccc(Cl)cc1)NCC(S)C(=O)NCCc1ccccc1 (stereo not given) | 8700 |  |
| O=C(CNc1ccc(Cl)cc1)NNC(=S)NCc1ccc(-c2ccccc2)cc1 | 6300 |  |
| O=C(COc1ccccc1Cl)NNC(=S)NCc1ccc(-c2ccccc2)cc1 | 1900 |  |
| O=C(COc1ccc(Cl)cc1)NCC(=S)NCc1ccc(-c2ccccc2)cc1 | > 100000 | inhibition [3]: < 30% |
| O=C(COc1ccc(Cl)cc1)NNC(=S)NCc1ccc(-c2ccccc2)cc1 | 1200 |  |
| O=C(COc1ccc(F)cc1)NNC(=S)NCc1ccc(-c2ccccc2)cc1 | 100000 | inhibition [3]: 49% |
| O=C(NNC(=S)NCc1ccc(-c2ccccc2)cc1)C1CNc2cc(Cl)ccc2O1 (stereo not given) | 3300 |  |
| O=C(COc1ccccc1)NNC(=S)NCCCCC1CCCCC1 | > 100000 | inhibition [3]: < 20% |
| O=C(COc1ccc(Cl)cc1)NNC(=S)NCCCc1ccccc1 | 1400 | IC50 [2]: 2000 nM |
| O=C(COc1ccc2ccccc2c1)NNC(=S)NCc1ccc(-c2ccccc2)cc1 | 3200 |  |
| O=C(Cc1nc(-c2ccccc2)no1)NNC(=S)NCCCCC1CCCCC1 | 340 |  |
| O=C(NNC(=S)NCCCCC1CCCCC1)C1CNc2cc(Cl)ccc2O1 (stereo not given) | 1260 |  |
